# Key:
# [1] = Selectivity for glycine site
# [2] = biological target: Glutamate receptor ionotropic, AMPA (Rattus norvegicus) (UniProt P19491+P19492+P19493+P19490); assay: Binding affinity against rat brain Non N-methyl-D-aspartate glutamate receptor glutamate site expressed in Xenopus oocyte
# How it was run: (§1)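 Oocytes expressing whole rat brain poly(A)+ RNA (~50 ng injected), voltage-clamped with two electrodes 3–10 days after injection and perfused with Ringer pH 7.4. Antagonist perfused ~30 s before agonist, with washout over 1–5 min. Non-NMDA IC50 estimated from partial (three- or four-point) concentration-inhibition curves fit to a logistic equation with a slope factor. Final DMSO 0.03–0.3%.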
# Rattus norvegicus = species on record: Rattus norvegicus; assay: The compound was tested for binding affinity against Non N-methyl-D-aspartate glutamate receptor glutamate site expressed in Xenopus oocyte; how it was run: as §1
# [3] = biological target: Glutamate receptor ionotropic, NMDA 1 (Rattus norvegicus) (UniProt P35439); assay: The compound was tested for binding affinity against NMDA receptor glycine site in Xenopus oocyte
# How it was run: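 Xenopus stage V–VI oocytes injected with ~50 ng rat whole-brain poly(A)+ RNA; two-electrode voltage clamp at −70 mV, 3–10 days post-injection, frog Ringer pH 7.4. NMDA fixed at 100 µM, glycine 1 µM; antagonist pre-applied ~30 s with glycine. Amplitude read at the slow second-phase peak; IC50 from 3–4-point inhibition curves fit with slope factor.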
SMILES,Selectivity [1],Kb [2] [µM],Kb (Rattus norvegicus) [µM],Kb [3] [µM]
Oc1nc2cc(C(F)(F)F)c(Cl)c(Cl)c2nc1O,6.5,1.23,,
Oc1nc2cc(Br)cc(C(F)(F)F)c2nc1O,14,3.4,,
O=[N+]([O-])c1c(F)c(Cl)c(F)c2nc(O)c(O)nc12,23,6.56,,
O=c1[nH]c2cc(Cl)c(Cl)c([N+](=O)[O-])c2[nH]c1=O,254,1.5,,
Oc1nc2cc(C(F)(F)F)cc(Br)c2nc1O,4.2,4.29,,
Oc1nc2cc(Cl)c(Br)cc2nc1O,16,5.7,,
Oc1nc2cc(F)cc(C(F)(F)F)c2nc1O,4.8,16.3,,
O=[N+]([O-])c1cc(C(F)(F)F)cc2nc(O)c(O)nc12,13,4.13,,
Oc1nc2c(F)c(F)c(F)c(F)c2nc1O,8,26.6,,
Nc1c(Br)c(Br)cc2nc(O)c(O)nc12,66,3.32,,
Oc1nc2cc(F)c(C(F)(F)F)cc2nc1O,1.5,3.78,,
Oc1nc2cc(F)c(F)c(Cl)c2nc1O,10,17.9,,
Oc1nc2cc(Cl)c(Cl)cc2nc1O,13,4.81,,
O=[N+]([O-])c1c(F)c(Cl)cc2nc(O)c(O)nc12,81,1.61,,
Oc1nc2cc(F)c(Cl)cc2nc1O,4.5,10.8,,
Oc1nc2cc(Cl)c(Cl)c(C(F)(F)F)c2nc1O,14,2.66,,
Oc1nc2cc(Cl)c(Cl)c(Cl)c2nc1O,51,4.19,,
Oc1nc2cc(Cl)cc(C(F)(F)F)c2nc1O,7.6,4.67,,
O=[N+]([O-])c1cc2nc(O)c(O)nc2cc1Cl,2.3,0.64,,
O=[N+]([O-])c1c(Br)ccc2nc(O)c(O)nc12,28,36.3,,
Oc1nc2cc(Cl)c(Cl)c(Br)c2nc1O,43,4.11,,
O=[N+]([O-])c1cccc2nc(O)c(O)nc12,> 5.8,> 100,,
O=[N+]([O-])c1cc(Cl)cc2nc(O)c(O)nc12,16,8.02,,
Nc1c(C(F)(F)F)cc(Cl)c2nc(O)c(O)nc12,,63.4,,
O=[N+]([O-])c1ccc2nc(O)c(O)nc2c1,0.7,1.67,,
Nc1c(Cl)c(Cl)cc2nc(O)c(O)nc12,88,5.19,,

SMILES,Selectivity [1],Kb [2] [µM],Kb (Rattus norvegicus) [µM],Kb [3] [µM]
Oc1nc2ccc(Cl)cc2nc1O,6.3,16.4,,
O=[N+]([O-])c1c(Cl)c(C(F)(F)F)cc2nc(O)c(O)nc12,15,0.55,,
Oc1nc2cc(F)c(F)c(F)c2nc1O,5.4,30.4,,
Oc1nc2ccc(Br)cc2nc1O,4.7,11.2,,
CC(=O)Nc1c(Cl)c(Cl)cc2nc(O)c(O)nc12,23,5.57,,
O=[N+]([O-])c1c(Br)c(F)cc2nc(O)c(O)nc12,35,3.45,,
Oc1nc2ccccc2nc1O,5.9,98.2,,
Oc1nc2cc(Cl)cc(Cl)c2nc1O,13,9.27,,
O=[N+]([O-])c1c(F)c(F)cc2nc(O)c(O)nc12,19,6.01,,
Oc1nc2cc(C(F)(F)F)cc(C(F)(F)F)c2nc1O,4.9,2.21,,
Oc1nc2cc(C(F)(F)F)cc(Cl)c2nc1O,7.1,3.7,,
Oc1nc2cc(Br)cc(Br)c2nc1O,6.8,6.01,,
O=[N+]([O-])c1c(F)c(Br)cc2nc(O)c(O)nc12,35,1.4,,
Oc1nc2cc(Br)c(C(F)(F)F)cc2nc1O,5.7,1.49,,
O=[N+]([O-])c1c(Cl)c(Cl)c(Cl)c2nc(O)c(O)nc12,11,14.1,,
O=[N+]([O-])c1c(Cl)ccc2nc(O)c(O)nc12,74,36.4,,
Oc1nc2cc(Cl)c(C(F)(F)F)cc2nc1O,9.8,2.55,,
Oc1nc2cc(F)c(F)cc2nc1O,4.5,21.5,,
O=[N+]([O-])c1c(Br)c(Br)cc2nc(O)c(O)nc12,140,,0.89,
Oc1nc2cc(Br)c(Br)cc2nc1O,19,4.05,,
O=[N+]([O-])c1c(Br)c(C(F)(F)F)cc2nc(O)c(O)nc12,17,0.47,,
O=[N+]([O-])c1c(C(F)(F)F)cc(Cl)c2nc(O)c(O)nc12,,> 30,,
O=[N+]([O-])c1c(Cl)cc2nc(O)c(O)nc2c1[N+](=O)[O-],24,,0.99,0.042
O=[N+]([O-])c1c(Br)c(Cl)cc2nc(O)c(O)nc12,120,0.95,,
Oc1nc2cc(F)c(Cl)c(F)c2nc1O,7.3,13.2,,
O=[N+]([O-])c1c(Cl)c(Br)cc2nc(O)c(O)nc12,170,1.24,,
